An excerpt weighted towards active compounds, which were near 2.6% of everything screened.
Hsp70 activator = Hsp70 transcriptional activators, primary screen, cell-based, HeLa, Hsp70 promoter luciferase, luminescence, 10 µM | hit rate 0.04% among 200,000 | activation, % at 10 µM | HeLa Hsp70 promoter luciferase reporter; scaled: vehicle 0, proteasome-inhibitor control 100%;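 active means activation above the mean across all tested compounds plus 3 SD, cutoff set per campaign, cut at about 5.5% in these data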;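 further: 100% = MG132 at 30 µM as the positive control and 0% = DMSO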
HSV augment = enhancers of HSV replication in host cells, fold increase, host cell viability; HSV replication augmentation in cells; maximum fold increase; hit rate 0.005% among 220,000; AID 1956, 2009; in the data active means maximum fold increase above about 1.5; tested in PC3 cells
Rad51 HR inh = human RAD51 strand exchange inhibitors, primary screen, biochemical, fluorescence; DNA repair protein RAD51 homolog 1 (Homo sapiens), Q06609; hRad51 DNA strand exchange, fluorescence dequenching; inhibition, % at 10 µM; hit rate 0.085% among 200,000; AID 1385, 2008;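 active means inhibition above 40% at the single screening dose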;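 further: 0% = DMSO control wells and 100% = blanks with heterologous ssDNA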
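Test system – preformed human Rad51 ssDNA filaments · Reagent – Donor/quencher-labelled 47-bp dsDNA substrate · Incubation – 37 °C 15-min filament assembly, 30-min compound preincubation, 15-min exchange · Signal – FRET fluorescence dequenching, excitation 485 nm, emission 520 nm · Read-out – percent inhibition from fluorescence, normalised to plate control and blank means · Benchmarks – plate control and blank wells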
Mdm2 ligase inh = MDM2-luciferase reporter signal enhancers, primary screen, MDM2 E3 ligase inhibitor project, cell-based, luminescence, 1536-well. E3 ubiquitin-protein ligase Mdm2 (Homo sapiens), Q00987. cell-based MDM2 ubiquitination luciferase reporter, 2 h; 0 = plate control, 100 = twice control, blank-subtracted. signal enhancement, % at 5 µM. hit rate 0.11% among 210,000. AID 1230, 2008;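 active means signal enhancement of 30% or more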;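 further: luminescence tracks abundance of the self-degrading MDM2-luciferase fusion protein; higher signal means inhibition of MDM2 E3 ligase activity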
Target sequence (Q00987 whole entry, looked up, the tested form may be a part): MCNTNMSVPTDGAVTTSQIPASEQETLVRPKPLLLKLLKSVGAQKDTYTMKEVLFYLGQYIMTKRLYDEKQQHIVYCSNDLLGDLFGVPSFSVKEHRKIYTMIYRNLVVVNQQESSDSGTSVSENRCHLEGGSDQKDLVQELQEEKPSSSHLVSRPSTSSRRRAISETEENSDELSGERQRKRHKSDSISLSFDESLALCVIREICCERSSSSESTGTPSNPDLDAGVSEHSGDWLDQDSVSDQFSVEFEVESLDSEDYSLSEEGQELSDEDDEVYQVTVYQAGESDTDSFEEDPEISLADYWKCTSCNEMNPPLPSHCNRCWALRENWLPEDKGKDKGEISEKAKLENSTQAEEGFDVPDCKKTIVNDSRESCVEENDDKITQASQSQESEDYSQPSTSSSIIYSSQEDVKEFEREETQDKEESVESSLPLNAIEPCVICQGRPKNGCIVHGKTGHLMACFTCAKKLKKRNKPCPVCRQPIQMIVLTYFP
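Assay system: stable mammalian line carrying autodegrading MDM2–luciferase fusion reporter; Input: 2000 cells in each well; Compound dosing: single-point 5 µM; Schedule: 2 h compound exposure at 37 °C; Signal: SteadyLite luciferase luminescence after 15 min room-temperature reagent incubation; Evaluation: % luminescence enhancement versus blank-corrected plate control mean; Benchmarks: plate controls and plate blanks.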
HSF1 activator = HSF-1 activators, primary screen, NIH3T3-HGL cells, MG132 stress, luminescence, single point; NIH3T3-HGL HSF-1 luciferase reporter, 8 h; 100% = twice DMSO control signal; activation, % at 9 µM; hit rate 1.7% among 300,000;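 active means mean replicate activation of at least 50% with a set share of replicates each reaching 50%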;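 further: 0% = median of the neutral control wells and 100% = twice that signal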
HSF1 inhib = HSF1 inhibitors in luciferase reporter cells, primary screen, cell-based, NIH3T3, luminescence; hit rate 0.77% among 300,000; activity change, negative = inhibition, % at 7.5 µM (by protocol); NIH3T3-HGL HSE-luciferase, MG132-induced, luminescence 8 h; stronger effect = lower value; AID 2098, 2009;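 active means more than half of replicate wells show activity change below -50%, luminescence cut by over half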;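 further: luciferase reports HSF-1 transcriptional activity via heat shock element; 0% = median of DMSO wells and -100% = zero luminescence signal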
* hit, by the source's call.

For CCOc1ccc(NC(=S)N(CCc2ccncc2)C(C)C)cc1 the results were Hsp70 activator -0.1, HSV augment inactive, Mdm2 ligase inh -1.4, HSF1 activator -63.4 and HSF1 inhib -52.5*.
For CN(CCO)c1nc(N)c(C#N)c(CC#N)c1C#N the results were HSV augment inactive, Rad51 HR inh -3.8, Mdm2 ligase inh -8.0, HSF1 activator 22.6 and HSF1 inhib 2.9.
Screening Cc1cccc(Nc2nc(N)c([N+](=O)[O-])c(NCc3ccccc3)n2)c1 returned HSV augment inactive, Mdm2 ligase inh 1.3, HSF1 activator 20.2 and HSF1 inhib 7.6.
`O=C1NCC2=C1C(c1ccc(Br)cc1)Nc1ccccc1N2` (configuration not stated) gave Hsp70 activator -0.1, HSV augment inactive, Rad51 HR inh -0.3, Mdm2 ligase inh 8.5, HSF1 activator 50.7* and HSF1 inhib 28.1.
Screening CCOC(=O)COn1c(-n2nc(C)cc2C)nc2ccccc2c1=O returned HSF1 activator 8.2 and HSF1 inhib -1.4.
CCCc1ccc2oc(C(=O)N(C)Cc3nccs3)c(C)c2c1 was read as HSF1 activator 66.5* and HSF1 inhib 28.3.
For CCCCN(C)C(=O)CCC(=O)Nc1ccc2nc(N3CCN(C)CC3)cc(C)c2c1 the results were Hsp70 activator 0.3, HSV augment inactive, Rad51 HR inh 1.5, Mdm2 ligase inh 0.5, HSF1 activator -76.2 and HSF1 inhib -69.9*.
CCN(C(=O)N1CCOCC1)c1ccccc1C was read as HSF1 activator 4.8 and HSF1 inhib -4.8.
`CC1CCCC(C)N1C(=O)CSc1ccc(-c2ccc3c(c2)OCCO3)nn1` (configuration not stated) gave HSF1 activator -91.0 and HSF1 inhib -88.4*.
`O=C1C([N+](=O)[O-])=C(O)c2cccc3cccc1c23` gave HSF1 activator 2.0 and HSF1 inhib 1.0.
`CC(C)(CO)CNC(=O)CCc1nnc(C2(c3ccc(Cl)cc3)CCC2)o1` gave Hsp70 activator -0.5, HSV augment inactive, Rad51 HR inh 6.9, Mdm2 ligase inh -9.3, HSF1 activator 15.6 and HSF1 inhib -2.3.
For Cc1nnsc1S(=O)c1ccc(Cl)c(Cl)c1 (configuration not stated) the results were HSF1 activator -84.6 and HSF1 inhib -80.8*.
`O=C(NCc1cccnc1)/C(=C/c1ccc(-c2ccc(Cl)cc2)o1)S(=O)(=O)c1ccccc1` gave Hsp70 activator 2.9, HSV augment inactive, Rad51 HR inh -4.1, Mdm2 ligase inh -12.6, HSF1 activator 86.9* and HSF1 inhib 68.8.
For Cc1cc(C)c2c(n1)sc1c(=O)[nH]c(SCc3ccccc3)nc12 the results were Hsp70 activator -0.4, HSV augment inactive, Rad51 HR inh 0.2, Mdm2 ligase inh -10.8, HSF1 activator -91.4 and HSF1 inhib -89.5*.
O=C(Nc1nc2c(F)cc(F)cc2s1)c1ccccn1 was read as Hsp70 activator -0.3, HSV augment inactive, Rad51 HR inh -7.5, Mdm2 ligase inh -67.7, HSF1 activator 422.6* and HSF1 inhib 347.8.
Screening Cc1ccc(S(=O)(=O)Nc2ccccc2C(=O)N2CCCCC2C)c(C)c1NS(C)(=O)=O (configuration not stated) returned HSF1 activator 0.0 and HSF1 inhib -0.5.
For COc1ccccc1C(=O)Nc1ccc(N2CCN(S(C)(=O)=O)CC2)cc1 the results were Hsp70 activator -0.1, HSV augment inactive, Rad51 HR inh -2.2, Mdm2 ligase inh -1.6, HSF1 activator 78.1* and HSF1 inhib 43.4.
Screening Cc1ccccc1N(C(=O)c1csnn1)C(C(=O)NC(C)(C)C)c1ccncc1 (configuration not stated) returned Hsp70 activator -0.5, HSV augment inactive, Rad51 HR inh 8.0, Mdm2 ligase inh 4.1, HSF1 activator 92.8* and HSF1 inhib 73.9.
